Assay results taken from ChEMBL document CHEMBL1123309, “Esters and lactones of phenolic amino carboxylic acids: prodrugs for iron chelation” (J Med Chem, 1986).
Several values for one entry are separate records, joined by “and”; a condition that tells them apart may be missing. Identical values can stand only once.

How the values were obtained:
[1] = tested on: Rattus norvegicus; assay: Percent change in iron levels was determined in urine using iron overload rat model where the route of administration is Intraperitoneal; assay type: functional
[2] = tested on: Rattus norvegicus; assay: Percent change in iron levels was determined in urine using iron overload rat model where the route of administration is Peroral; assay type: functional
[3] = tested on: Rattus norvegicus; assay: Percent change in iron levels was determined in feces using iron overload rat model where the route of administration is Intraperitoneal; assay type: functional
[4] = tested on: Rattus norvegicus; assay: Percent change in iron levels was determined in feces using iron overload rat model where the route of administration is Peroral; assay type: functional
[5] = Compound was evaluated for lethal dose after intraperitoneal administration using iron overload rat model; assay type: toxicity, organism-based; details: in vivo, ip
[6] = tested on: Mus musculus; assay: BDF1 male mice were administered reduced to 100 mg/kg on day 4 intraperitoneally and percent change in iron levels was determined in Spleen; assay type: functional; details: route oral, in the assay text read “orally” for “intraperitoneally”
How it was run: (§1)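 Male BDF1 mice made iron-overloaded by transfusion of washed, heat-treated (50 °C, 30 min) canine red cells. Dosing began 2 days after the last transfusion, once daily for 7 days, in distilled water or 2% Polysorbate 80 suspension. Daily group urine was collected. Pooled feces were digested in 1 N HCl (90 °C, 30 min). Liver and spleen were homogenized in saline. Iron was measured by atomic absorption and expressed as % change vs transfused controls.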

[7] = tested on: Mus musculus; assay: BDF1 male mice were administered reduced to 100 mg/kg on day 4 intraperitoneally and percent change in iron levels was determined in Liver; assay type: functional; details: route oral, in the assay text read “orally” for “intraperitoneally”; how it was run: as §1
[8] = tested on: Mus musculus; assay: BDF1 male mice were administered with 200 mg/kg intraperitoneally and percent change in iron levels was determined in Feces; assay type: functional; details: route intraperitoneal; how it was run: as §1
[9] = tested on: Mus musculus; assay: BDF1 male mice were administered reduced to 100 mg/kg on day 4 intraperitoneally and percent change in iron levels was determined in Urine; assay type: functional; details: route oral, in the assay text read “orally” for “intraperitoneally”; how it was run: as §1
[10] = tested on: Mus musculus; assay: BDF1 male mice were administered with 200 mg/kg intraperitoneally and number of survivors was determined out of 10 tested; assay type: functional; details: route intraperitoneal, 200 mg/kg
How it was run: (§2)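 Male BDF1 mice were iron-loaded by transfusion of canine red cells. The cells were heparinised, washed twice in isotonic saline and heated at 50 °C for 30 min. Dosing started two days after the last transfusion, once daily for 7 consecutive days. Compounds were given in distilled water or as a fine aqueous suspension with Polysorbate 80 (2% final). Toxic signs were recorded daily and survivors counted per group.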

[11] = tested on: Mus musculus; assay: BDF1 male mice were administered with 200 mg/kg intraperitoneally and percent change in iron levels was determined in Spleen; assay type: functional; details: route intraperitoneal; how it was run: as §1
[12] = tested on: Mus musculus; assay: BDF1 male mice were administered reduced to 100 mg/kg on day 4 intraperitoneally and percent change in iron levels was determined in Feces; assay type: functional; details: route oral, in the assay text read “orally” for “intraperitoneally”; how it was run: as §1
[13] = tested on: Mus musculus; assay: BDF1 male mice were administered with 200 mg/kg intraperitoneally and percent change in iron levels was determined in Urine; assay type: functional; details: route intraperitoneal; how it was run: as §1
[14] = tested on: Mus musculus; assay: BDF1 male mice were administered with the compound and number of survivors was determined out of 10 tested at a dose 375 mg/kg intraperitoneal
[15] = tested on: Mus musculus; assay: BDF1 male mice were administered with 200 mg/kg orally and percent change in iron levels was determined in spleen; assay type: functional; details: route oral; how it was run: as §1
[16] = tested on: Mus musculus; assay: BDF1 male mice were administered with the compound and number of survivors was determined out of 10 tested at a dose 400 mg/kg peroral; assay type: functional; details: route oral; how it was run: as §2
[17] = tested on: Mus musculus; assay: BDF1 male mice were administered with 100 mg/kg orally and percent change in iron levels was determined in spleen; assay type: functional; details: dose 400 mg/kg; route oral; in the assay text read “400 mg/kg” for “100 mg/kg”; how it was run: as §1
[18] = tested on: Mus musculus; assay: BDF1 male mice were administered with the compound and number of survivors was determined out of 10 tested at a dose 200 mg/kg peroral; assay type: functional; details: route oral; how it was run: as §2
[19] = tested on: Mus musculus; assay: BDF1 male mice were administered with 200 mg/kg orally and percent change in iron levels was determined in Feces; assay type: functional; details: route oral; how it was run: as §1
[20] = tested on: Mus musculus; assay: BDF1 male mice were administered with 50 mg/kg orally and percent change in iron levels was determined in spleen; assay type: functional; details: dose 375 mg/kg; route intraperitoneal; in the assay text read “375 mg/kg intraperitoneally” for “50 mg/kg orally”
[21] = tested on: Mus musculus; assay: BDF1 male mice were administered with 200 mg/kg orally and percent change in iron levels was determined in Liver; assay type: functional; details: route oral; how it was run: as §1
[22] = tested on: Mus musculus; assay: BDF1 male mice were administered with 25 mg/kg orally and percent change in iron levels was determined in spleen; assay type: functional; details: dose 200 mg/kg; route intraperitoneal; in the assay text read “200 mg/kg intraperitoneally” for “25 mg/kg orally”
[23] = tested on: Mus musculus; assay: BDF1 male mice were administered with 200 mg/kg orally and percent change in iron levels was determined in Urine; assay type: functional; details: route oral; how it was run: as §1

Q: Which results are given for `COC(=O)C(NCCNC(C(=O)OC)c1ccccc1O)c1ccccc1O` (stereo not drawn)?
A: Iron change [1]: 188%; Iron change [2]: 115%; Iron change [3]: 104%; Iron change [4]: 89%; LD50 [5]: ≥ 800 mg/kg

Q: For `O=C(O)CN(CCN(CC(=O)O)Cc1ccccc1O)Cc1ccccc1O`, which Iron change [6] is on record?
A: Its Iron change is -9%.

Q: What about the Iron change [7] of the same compound?
A: The Iron change was -3%.

Q: What about the Iron change [8] of the same compound?
A: The Iron change was 38%.

Q: And the Iron change [9]?
A: The Iron change was 14%.

Q: And the No. of survivors [10]?
A: The No. of survivors was 10 and 9.

Q: What about the Iron change [1] of the same compound?
A: Its Iron change is 196%.

Q: And the Iron change [11]?
A: The Iron change was -5%.

Q: What about the Iron change [12] of the same compound?
A: The Iron change was -7%.

Q: And the Iron change [2]?
A: The Iron change was 40%.

Q: What about the Iron change [3] of the same compound?
A: Its Iron change is 195%.

Q: And the Iron change [13]?
A: The Iron change was 50%.

Q: What about the Iron change [4] of the same compound?
A: The Iron change was 53%.

Q: And the LD50 [5]?
A: Its LD50 is at least 800 mg/kg.

Q: Which No. of survivors [14] does the source give for `COC(=O)CN(CCN(CC(=O)OC)Cc1ccccc1OC(C)=O)Cc1ccccc1OC(C)=O` [DIMETHYL ESTER] here?
A: Its No. of survivors is 10.

Q: What about the Iron change [15] of the same compound?
A: Its Iron change is -13%.

Q: What about the No. of survivors [16] of the same compound?
A: The No. of survivors was 6.

Q: And the Iron change [17]?
A: Its Iron change is -46%.

Q: And the No. of survivors [18]?
A: Its No. of survivors is 10.

Q: What about the Iron change [19] of the same compound?
A: Its Iron change is -41%.

Q: And the Iron change [20]?
A: Its Iron change is -5%.

Q: And the Iron change [21]?
A: The Iron change was -40%.

Q: What about the Iron change [22] of the same compound?
A: The Iron change was -22%.

Q: What about the Iron change [23] of the same compound?
A: Its Iron change is 138%.
